Test results taken from ChEMBL document CHEMBL3414565, “Discovery of novel AHLs as potent antiproliferative agents” (Eur J Med Chem, 2015).

What was measured:
Assay type in all cases: functional, cell-based
MCF7 = experiment: Cytotoxicity against human MCF7 cells after 72 hrs by MTT assay; conditions: MCF7, 72 h
How it was run: (§1)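 Cells were grown in RPMI1640 and seeded at 5 × 10^3 cells/well, then left 24 h at 37 °C. Medium was replaced with fresh medium holding a range of compound concentrations, from 10 mM DMSO stocks with final DMSO at most 0.1%. Exposure lasted 72 h. MTT (5 mg/mL) was added for 4 h at 37 °C, formazan was dissolved in DMSO and A570 was read. IC50 came from dose-response curves as mean ± SD of three independent experiments.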

SMMC-7721 = experiment: Cytotoxicity against human SMMC7721 cells after 72 hrs by MTT assay; conditions: SMMC-7721, 72 h; how it was run: as §1
MGC-803 = experiment: Cytotoxicity against human MGC803 cells after 72 hrs by MTT assay; conditions: MGC-803, 72 h; how it was run: as §1
[1] = Cytotoxicity against human EC9706 cells after 72 hrs by MTT assay; conditions: EC9706, 72 h; how it was run: as §1

Row | Compound | IC50 (MCF7) [µM] | IC50 (SMMC-7721) [µM] | IC50 (MGC-803) [µM] | IC50 [1] [µM]
1 | COc1cc(/C=C/C(=O)c2ccc(NC(=O)CCl)cc2)cc(OC)c1OC | 1.32 | 3 | 1.72 | 2.73
2 | CCCCCCCCCC(=O)CC(=O)N[C@H]1CCOC1=O | 37.3 | > 128 | 102 | > 128
3 | Cc1ccc(/C=C/C(=O)c2ccc(NC(=O)CCl)cc2)cc1 | 9.18 | 22.9 | 3.6 | 7.15
4 | O=C(CSC(=S)N[C@H]1CCOC1=O)Nc1ccc(Cl)cc1 | 50.3 | > 128 | – | > 128
5 | O=C(CSC(=S)N[C@H]1CCOC1=O)Nc1ccc(C(=O)/C=C/c2ccc([N+](=O)[O-])cc2)cc1 | 2.67 | > 128 | 29.4 | > 128
6 | O=C(CCl)Nc1ccc(C(=O)/C=C/c2ccccc2Cl)cc1 | 5.26 | 11.1 | 2.75 | 6.98
7 | O=C(CSC(=S)N[C@H]1CCOC1=O)Nc1ccc(Br)cc1 | 66.5 | 28.3 | – | 67.4
8 | Cc1ccc(NC(=O)CSC(=S)N[C@H]2CCOC2=O)cc1 | 33.5 | 32.7 | 44.3 | 93.9
9 | O=C(CCl)Nc1ccc(C(=O)/C=C/c2cccc(Cl)c2)cc1 | 5.34 | 7.76 | 2.01 | 5.56
10 | O=C(CSC(=S)N[C@H]1CCOC1=O)Nc1ccc(C(=O)/C=C/c2ccc(Br)cc2)cc1 | 18.7 | 18 | 19.6 | 91.2
11 | O=C(CSC(=S)N[C@H]1CCOC1=O)Nc1ccc(C(=O)/C=C/c2ccccc2)cc1 | 44.3 | > 128 | 24.8 | 44.9
12 | CSC(=S)N[C@H]1CCOC1=O | > 128 | > 128 | > 128 | > 128
13 | CCCCCCCCCCCCSC(=S)N[C@H]1CCOC1=O | 61.1 | 50.3 | – | 58.3
14 | O=C(CCl)Nc1ccc(C(=O)/C=C/c2ccccc2)cc1 | 2.48 | 12.6 | 6.94 | 6.37
15 | CCCCSC(=S)N[C@H]1CCOC1=O | > 128 | > 128 | > 128 | > 128
16 | O=C(CSC(=S)N[C@H]1CCOC1=O)Nc1cccc(Cl)c1 | 46.6 | > 128 | 21.8 | 107
17 | CC(=O)c1ccc(NC(=O)CSC(=S)N[C@H]2CCOC2=O)cc1 | > 128 | > 128 | 99.4 | > 128
18 | CCCCCCCCCCCCCCSC(=S)N[C@H]1CCOC1=O | 30.5 | 56.8 | – | 66.2
19 | Cc1cccc(NC(=O)CSC(=S)N[C@H]2CCOC2=O)c1C | > 128 | 42.1 | – | > 128
20 | CCOC(=O)c1ccc(NC(=O)CSC(=S)N[C@H]2CCOC2=O)cc1 | 60.2 | 64.9 | 21.7 | 112
21 | Cc1cccc(NC(=O)CSC(=S)N[C@H]2CCOC2=O)c1 | 63.2 | > 128 | 36.6 | > 128
22 | O=C(CCl)Nc1ccc(C(=O)/C=C/c2ccc([N+](=O)[O-])cc2)cc1 | 3.91 | 9.06 | 2.35 | 3.67
23 | O=c1[nH]cc(F)c(=O)[nH]1 [FLUOROURACIL] | 12.2 | 20.4 | 10.7 | 15.7

Row | Compound | IC50 (MCF7) [µM] | IC50 (SMMC-7721) [µM] | IC50 (MGC-803) [µM] | IC50 [1] [µM]
24 | O=C(CSC(=S)N[C@H]1CCOC1=O)Nc1ccc(C(=O)/C=C/c2ccc(F)cc2)cc1 | 83.7 | > 128 | 45.7 | 46.1
25 | O=C(CSC(=S)N[C@H]1CCOC1=O)Nc1cccc(C(F)(F)F)c1 | 3.13 | > 128 | 17.9 | 79.7
26 | CCCCCCCCSC(=S)N[C@H]1CCOC1=O | > 128 | 65 | > 128 | > 128
27 | O=C(CSC(=S)N[C@H]1CCOC1=O)Nc1ccccc1F | 28.6 | > 128 | – | > 128
28 | O=C(CCl)Nc1ccc(C(=O)/C=C/c2ccc(Br)cc2)cc1 | 4.64 | 13.3 | 6.05 | 10.1
29 | O=C(CSC(=S)N[C@H]1CCOC1=O)Nc1ccc(C(=O)/C=C/c2ccc(Cl)cc2)cc1 | 20.2 | > 128 | 6.9 | 38.9
30 | O=C(CSC(=S)N[C@H]1CCOC1=O)Nc1ccc(C(=O)/C=C/c2cccc(Cl)c2)cc1 | 11.6 | 39.1 | 15.6 | 32.5
31 | O=C(CSC(=S)N[C@H]1CCOC1=O)Nc1ccccc1Cl | 90.8 | 49.9 | 31.9 | > 128
32 | O=C(CSC(=S)N[C@H]1CCOC1=O)Nc1ccc(O)cc1 | > 128 | > 128 | 80 | > 128
33 | CCCCCCSC(=S)N[C@H]1CCOC1=O | > 128 | > 128 | > 128 | > 128
34 | CCCCc1ccc(NC(=O)CSC(=S)N[C@H]2CCOC2=O)cc1 | 40.2 | 27.3 | 20.5 | 44.2
35 | COc1cccc(/C=C/C(=O)c2ccc(NC(=O)CCl)cc2)c1 | 3.02 | 10.3 | 2.91 | 5.97
36 | O=C(CCl)Nc1ccc(C(=O)/C=C/C=C/c2ccccc2)cc1 | 4.59 | 36.7 | 5.97 | 10.7
37 | O=C(CCl)Nc1ccc(C(=O)/C=C/c2ccc(F)cc2)cc1 | 5.47 | 15.1 | 4.68 | 8.6
38 | O=C(CSC(=S)N[C@H]1CCOC1=O)Nc1ccccc1 | > 128 | > 128 | 39.7 | > 128
39 | COc1ccc(NC(=O)CSC(=S)N[C@H]2CCOC2=O)cc1 | > 128 | > 128 | 62.1 | > 128
40 | O=C(CSC(=S)N[C@H]1CCOC1=O)Nc1cccc([N+](=O)[O-])c1 | 5.46 | > 128 | 58.9 | > 128
41 | CCSC(=S)N[C@H]1CCOC1=O | > 128 | > 128 | > 128 | > 128
42 | O=C(CSC(=S)N[C@H]1CCOC1=O)Nc1ccc(Cl)cc1Cl | 29.2 | > 128 | 48.5 | > 128
43 | O=C(CSC(=S)N[C@H]1CCOC1=O)Nc1ccc(F)cc1 | 5.83 | > 128 | 37.6 | 67.1
44 | O=C(CCl)Nc1ccc(C(=O)/C=C/c2ccc(Cl)cc2)cc1 | 4.1 | 8.16 | 4.96 | 8.34
45 | O=C(CCl)Nc1ccc(C(=O)/C=C/c2ccc(F)c(F)c2)cc1 | 2.29 | 5.96 | 3.19 | 4.63
